Data as given in ChEMBL document CHEMBL1153783, “Synthesis and vasodilatory activity of some amide derivatives of 6-(4-carboxymethyloxyphenyl)-4,5-dihydro-3(2H)-pyridazinone” (Eur J Med Chem, 2009).

What follows are molecules tested on Aorta (assay: Ratio of SK&F-93741 IC50 to compound IC50 for inhibition of phenylephrine-induced contraction in Wistar rat thoracic aortic ring). Conditions: not given.
Format: functional
Molecule `O=C(COc1ccc(C2=NN(c3ccc(F)cc3)C(=O)CC2)cc1)N1CCCC1` has a Ratio IC50 of 1.7.

These molecules were tested on Aorta (assay: Vasodilatory activity in Wistar rat thoracic aortic ring assessed as inhibition of phenylephrine-induced contraction at 10 uM treated after phenylephrine challenge). Conditions: not given.
Format: functional
Summary of the method: (§1)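 Thoracic aortic rings were taken from Wistar rats of either sex (300–400 g) and held in PSS at 37 °C under O2/CO2 (95:5), equilibrated ≥90 min. Rings were precontracted with 10^-6 M phenylephrine, then given cumulative additions of 10^-8 to 10^-5 M at 30 min intervals, one compound per ring. Relaxation was read as % of initial contraction. A sigmoidal fit gave pD2 and Emax, reported as mean ± SEM of 4 or 8 experiments.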
`O=C(COc1ccc(C2=NN(c3ccc(F)cc3)C(=O)CC2)cc1)N1CCCC1` showed an Emax at 10 µM of 61.8%.
Molecule `O=C(COc1ccc(C2=NN(c3ccccc3)C(=O)CC2)cc1)N1CCCCC1` has an Emax at 10 µM of 16.2%.
`CC1CC(=O)NN=C1c1ccc(OCC(=O)N2CCCCC2)cc1` (stereo not drawn) showed an Emax at 10 µM of 29.8%.
With `O=C1CCC(c2ccc(OCC(=O)N3CCCC3)cc2)=NN1` the Emax at 10 µM was 52.2%.
Molecule `CC1CC(=O)NN=C1c1ccc(OCC(=O)n2ccnc2)cc1` (stereo not drawn) has an Emax at 10 µM of 32%.
`CC1CC(=O)NN=C1c1ccc(OCC(=O)N2CCCC2)cc1` (stereo not drawn) showed an Emax at 10 µM of 21.7%.
`CC1CC(=O)NN=C1c1ccc(OCC(=O)N2CCOCC2)cc1` (stereo not drawn) was tested, and the Emax at 10 µM was 17.6%.
For `NNc1nncc2ccccc12` [HYDRALAZINE], the Emax at 10 µM was 55%.
For `O=C1CCC(c2ccc(OCC(=O)N3CCCCC3)cc2)=NN1`, the Emax at 10 µM was 61.6%.
In the case of `O=C1CCC(c2ccc(OCC(=O)N3CCOCC3)cc2)=NN1`, the Emax at 10 µM is reported as 41.8%.
`CC(=O)Nc1ccc(C2=NNC(=O)CC2C)cc1` (stereo not drawn) showed an Emax at 10 µM of 61.1%.
`CN1CCN(C(=O)COc2ccc(C3=NNC(=O)CC3)cc2)CC1` showed an Emax at 10 µM of 23.9%.
In the case of `O=C1CCC(c2ccc(OCC(=O)n3ccnc3)cc2)=NN1`, the Emax at 10 µM is reported as 3.7%.

These molecules were tested on Aorta (assay: Vasodilatory activity in Wistar rat thoracic aortic ring assessed as inhibition of phenylephrine-induced contraction treated after phenylephrine challenge). Conditions: not given.
Format: functional, tissue-based
Summary of the method: as §1
`O=C(COc1ccc(C2=NN(c3ccc(F)cc3)C(=O)CC2)cc1)N1CCCC1` showed a pD2 of 7.2.
Molecule `O=C1CCC(c2ccc(OCC(=O)N3CCCC3)cc2)=NN1` has a pD2 of 5.9.
`NNc1nncc2ccccc12` [HYDRALAZINE] gave a pD2 of 6.6.
`O=C1CCC(c2ccc(OCC(=O)N3CCCCC3)cc2)=NN1` gave a pD2 of 5.9.
`CC(=O)Nc1ccc(C2=NNC(=O)CC2C)cc1` (stereo not drawn) showed a pD2 of 7.

Same assay, conditions: Rattus norvegicus, Wistar, Aorta
`O=C(COc1ccc(C2=NN(c3ccc(F)cc3)C(=O)CC2)cc1)N1CCCC1` was tested, and the IC50 was 51 nM.
Molecule `O=C1CCC(c2ccc(OCC(=O)N3CCCC3)cc2)=NN1` has an IC50 of 1020 nM.
`O=C1CCC(c2ccc(OCC(=O)N3CCCCC3)cc2)=NN1` was tested, and the IC50 was 910 nM.

The molecules below were run on Aorta (assay: Ratio of hydralazine IC50 to compound IC50 for inhibition of phenylephrine-induced contraction in Wistar rat thoracic aortic ring). Conditions: not given.
Format: functional
For `O=C(COc1ccc(C2=NN(c3ccc(F)cc3)C(=O)CC2)cc1)N1CCCC1`, the Ratio IC50 was 4.5.
